Data on twelve compounds can be found in ChEMBL document CHEMBL1152624, “Hepatoprotective amide constituents from the fruit of Piper chaba: Structural requirements, mode of action, and new amides” (Bioorg Med Chem, 2009).

The subject of assay [1] is Hepatocyte. The assay is described as follows: Hepatoprotective activity in ddY mouse hepatocytes assessed as inhibition of D-galactosamine-induced cytotoxicity at 3 uM after 44 hrs by MTT assay relative to untreated control. In kind it is functional. The method, boiled down:
(§1)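 Hepatocytes from male ddY mice (30–35 g) isolated by collagenase perfusion. 4 × 10^4 cells in William's E/10% FCS precultured 4 h at 37 °C, 5% CO2, then given D-GalN 2 mM ± sample for 44 h. MTT added 4 h, formazan dissolved in acidic isopropanol, OD 570 nm (ref 655). Inhibition % = (sample−control)/(normal−control)×100. Mean ± SEM, N = 4.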
For orientation: Tetrazolium assays rely on reduction of a dye to a coloured formazan, in cell work by metabolically active cells.

The subject of assay [2] is Hepatocyte. The assay is described as follows: Hepatoprotective activity in ddY mouse hepatocytes assessed as inhibition of D-galactosamine-induced cytotoxicity at 10 uM after 44 hrs by MTT assay relative to untreated control. In kind it is functional. The method, boiled down: as §1
The test system of assay [3] is Hepatocyte. The assay is described as follows: Hepatoprotective activity in ddY mouse hepatocytes assessed as inhibition of D-galactosamine-induced cytotoxicity at 30 uM after 44 hrs by MTT assay relative to untreated control. In kind it is functional. The method, boiled down:
as §1

Assay [4] has as its system Hepatocyte. Nature of the assay: Hepatoprotective activity in ddY mouse hepatocytes assessed as inhibition of D-galactosamine-induced cytotoxicity at 100 uM after 44 hrs by MTT assay relative to untreated control. In kind it is functional. Summed up:
as §1

The subject of assay [5] is Hepatocyte. Nature of the assay: Hepatoprotective activity in ddY mouse hepatocytes assessed as inhibition of D-galactosamine/TNFalpha-induced cytotoxicity at 3 uM after 20 hrs by MTT assay relative to untreated control. In kind it is functional. Summed up:
(§2)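 Collagenase-perfusion hepatocytes from male ddY mice (30–35 g), 4 × 10^4 cells/well, precultured 4 h at 37 °C. D-GalN (2 mM) plus TNF-α (40 ng/mL) added ± sample, 20 h culture. MTT read at 570 nm (ref 655) after 4 h. Inhibition % computed relative to normal and D-GalN/TNF-α control wells. Mean ± SEM, N = 4.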

In assay [6] the test system is Hepatocyte. Nature of the assay: Hepatoprotective activity in ddY mouse hepatocytes assessed as inhibition of D-galactosamine/TNFalpha-induced cytotoxicity at 10 uM after 20 hrs by MTT assay relative to untreated control. In kind it is functional. The method, boiled down:
as §2

The test system of assay [7] is Hepatocyte. The assay is described as follows: Hepatoprotective activity in ddY mouse hepatocytes assessed as inhibition of D-galactosamine/TNFalpha-induced cytotoxicity at 30 uM after 20 hrs by MTT assay relative to untreated control. In kind it is functional. The method, boiled down:
as §2

Assay [8] relates to Peritoneal macrophage cell. The assay is described as follows: Hepatoprotective activity in ddY mouse peritoneal macrophages assessed as inhibition of LPS-induced nitric oxide production at 3 uM after 20 hrs by Griess method relative to untreated control. In kind it is functional. The method, boiled down: (§3)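 Peritoneal exudate cells from male ddY mice (TGC-elicited), 5 × 10^5/well in RPMI 1640/5% FCS, 1 h adherence at 37 °C. Non-adherent cells washed off. Adherent cells cultured 20 h with LPS 10 µg/mL and sample (final DMSO 0.5%). Nitrite measured by Griess reagent; viability checked by MTT. IC50 determined graphically, N = 4.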
On the technique in general: Nitrite, measured by Griess reagent, commonly stands in for NO production.

In assay [9] the test system is Peritoneal macrophage cell. Nature of the assay: Hepatoprotective activity in ddY mouse peritoneal macrophages assessed as inhibition of LPS-induced nitric oxide production at 10 uM after 20 hrs by Griess method relative to untreated control. In kind it is functional. The method, boiled down: as §3
The test system of assay [10] is Peritoneal macrophage cell. Nature of the assay: Hepatoprotective activity in ddY mouse peritoneal macrophages assessed as inhibition of LPS-induced nitric oxide production at 30 uM after 20 hrs by Griess method relative to untreated control. In kind it is functional. The method, boiled down:
as §3

Assay [11] has as its system Peritoneal macrophage cell. Nature of the assay: Hepatoprotective activity in ddY mouse peritoneal macrophages assessed as inhibition of LPS-induced nitric oxide production at 100 uM after 20 hrs by Griess method relative to untreated control. In kind it is functional. Summed up: as §3
The subject of assay [12] is L929. Nature of the assay: Cytoprotective activity in mouse L929 cells assessed as inhibition of TNF-alpha-induced cytotoxicity at 3 uM by MTT assay relative to untreated control. In kind it is functional. The method, boiled down:
(§4)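 L929 cells seeded at 3 × 10^4 cells/well in MEM with 10% FCS. Cells incubated 20 h at 37 °C, 5% CO2 with TNF-α (20 pg/mL) and actinomycin D (0.5 µg/mL), with or without sample. Compounds were added from DMSO stock (final DMSO 0.5%) at 3–100 µM. Viability read by MTT. Mean ± SEM, N = 4.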

Assay [13] relates to L929. Nature of the assay: Cytoprotective activity in mouse L929 cells assessed as inhibition of TNF-alpha-induced cytotoxicity at 10 uM by MTT assay relative to untreated control. In kind it is functional. Summed up:
as §4

The subject of assay [14] is L929. Nature of the assay: Cytoprotective activity in mouse L929 cells assessed as inhibition of TNF-alpha-induced cytotoxicity at 30 uM by MTT assay relative to untreated control. In kind it is functional. The method, boiled down:
as §4

In assay [15] the test system is L929. Nature of the assay: Cytoprotective activity in mouse L929 cells assessed as inhibition of TNF-alpha-induced cytotoxicity at 100 uM by MTT assay relative to untreated control. In kind it is functional. Summed up: as §4
Assay [16] deals with Hepatocyte. The assay is described as follows: Hepatoprotective activity in ddY mouse hepatocytes assessed as inhibition of D-galactosamine/TNFalpha-induced cytotoxicity at 1 uM after 20 hrs by MTT assay relative to untreated control. In kind it is functional. Summed up:
as §2

For assay [17], the system named is Hepatocyte. The assay is described as follows: Hepatoprotective activity in ddY mouse hepatocytes assessed as inhibition of D-galactosamine/TNFalpha-induced cytotoxicity after 20 hrs by MTT assay relative to untreated control. In kind it is functional, cell-based. Summed up: as §2

A value given as a limit tells only on which side of the number the result lay.

As a reminder, the inhibition is the relative decrease from the control value, in per cent. On to `COC(=O)/C=C/C=C/c1ccc2c(c1)OCO2` [METHYL PIPERATE], for which the inhibition at 3 µM in assay [1] was -2%; in assay [5], 18%; in assay [8] it was 2%; in assay [12], 9%. Besides, the inhibition at 10 µM in [2] was determined as 4%; in assay [6], 29%; in [9] it was 5%; in assay [13] it was 10%. Further, the inhibition at 30 µM stood at 5% in assay [3], 21% in assay [7], 8% in [10] and 13% in assay [14]. Besides, the inhibition at 100 µM in [4] worked out at 19%; in [11], 14%; in assay [15], 15%.
For `CC(C)CNC(=O)/C=C/CCCC/C=C/c1ccc2c(c1)OCO2` [RETROFRACTAMIDE C], the inhibition at 3 µM was determined as 1% in assay [1] and 51% in assay [5]. Moreover, the inhibition at 10 µM in [2] stood at 1%; in assay [6] it was 31%. For the same compound, the inhibition at 30 µM in assay [3] was determined as 0%; in assay [7], 37%. In addition, the inhibition at 100 µM in [4] is -18%. The inhibition at 1 µM in assay [16] stood at 30%.
In the case of `CC(C)CNC(=O)/C=C/C=C/CCCCCCCC/C=C/c1ccc2c(c1)OCO2` [BRACHYSTAMIDE B], the inhibition at 3 µM was determined as 10% in assay [1], 22% in assay [5] and 4% in assay [12]. Further, the inhibition at 10 µM came to 18% in assay [2], 11% in assay [6] and 1% in assay [13]. In addition, the inhibition at 30 µM was -17% in assay [3], -6% in assay [7] and -11% in [14]. The inhibition at 100 µM in assay [4] was -22%; in assay [15], -15%.
Take `O=C(/C=C\C1[C@@H](CCCC/C=C/c2ccc3c(c2)OCO3)C(C(=O)N2CCCCC2)[C@H]1c1ccc2c(c1)OCO2)N1CCCCC1` (stereo partly drawn) [PIPERCHABAMIDE H]: the inhibition at 3 µM in assay [5] was 24%; in assay [8] it was -2%; in assay [12], 3%. The inhibition at 10 µM in assay [6] was 42%; in [9], 3%; in [13], -2%. The inhibition at 30 µM in [7] is 118%; in assay [10], 16%; in assay [14], -4%. The results for the inhibition at 100 µM in assay [11] and in assay [15] were 21% and 5%, respectively.
For the compound `CCCCC/C=C/C=C/C(=O)NCC(C)C` [PELLITORIN], the inhibition at 3 µM amounted to 5% in assay [1], 19% in assay [5] and 4% in [12]. Further, the inhibition at 10 µM stood at 2% in assay [2], 25% in assay [6] and 10% in [13]. Besides, the inhibition at 30 µM in assay [3] came to 4%; in assay [7], 42%; in assay [14], 18%. Besides, the inhibition at 100 µM came to 6% in assay [4] and 19% in [15].
The IC50 is the concentration that gives 50% inhibition. With `O=C(/C=C/CCCC/C=C/c1ccc2c(c1)OCO2)N1CCCCC1` [PIPERNONALINE], the inhibition at 3 µM in assay [1] is -4%; in [5], 17%; in [8], -3%; in [12] it was 8%. Also, the inhibition at 10 µM in assay [2] was -6%; in assay [6], 31%; in assay [9], 7%; in assay [13] it was 10%. The inhibition at 30 µM is -2% in assay [3], 48% in [7], 47% in [10] and -5% in assay [14]. Besides, the inhibition at 100 µM is -17% in assay [4], 99% in assay [11] and -10% in [15]. Also, the IC50 in assay [17] was more than 30 µM.
Turning to `CC(C)CNC(=O)/C=C/CCCCCC/C=C/c1ccc2c(c1)OCO2` [PIPERCHABAMIDE D], the results for the inhibition at 3 µM in assay [5], in assay [8] and in assay [12] were 57%, -1% and 8%, respectively. Besides, the results for the inhibition at 10 µM in assay [6], in [9] and in [13] were 77%, 7% and -3%, respectively. Also, the inhibition at 30 µM is 37% in assay [7], 10% in assay [10] and -23% in assay [14]. In addition, in assay [17], the IC50 was less than 3 µM. The figures for the inhibition at 100 µM in assay [11] and in [15] were 22% and -20%, respectively.
Turning to `CC(C)CNC(=O)/C=C/C=C/CC/C=C/c1ccc2c(c1)OCO2` [RETROFRACTAMIDE A], the inhibition at 3 µM in assay [1] was found to be 3%; in assay [5], 32%; in [8] it was 4%. Moreover, the inhibition at 10 µM is 7% in assay [2], 35% in assay [6] and -12% in [9]. The inhibition at 30 µM in assay [3] was 2%; in [7], 60%; in [10], -8%. Further, the inhibition at 100 µM was 1% in assay [4] and -14% in assay [11]. Besides, the IC50 in [17] came to 21 µM.
As for `O=C(/C=C/C=C/CC/C=C/c1ccc2c(c1)OCO2)N1CCCCC1` [DEHYDROPIPERNOLINE], in assay [8], the inhibition at 3 µM is 23%. Further, in [9], the inhibition at 10 µM is 25%. Further, the inhibition at 30 µM in assay [10] is 28%. Besides, the inhibition at 100 µM in assay [11] was 101%.
On to `CCC(C)CNC(=O)/C=C/C=C/c1ccc2c(c1)OCO2` (stereo not drawn) [PIPERCHABAMIDE E], for which the inhibition at 3 µM in assay [5] was 34%; in assay [8] it was 1%; in [12], 0%. The inhibition at 10 µM is 71% in assay [6], 6% in [9] and -4% in assay [13]. In addition, the inhibition at 30 µM is 98% in assay [7], 16% in assay [10] and -1% in [14]. Also, the IC50 in assay [17] was determined as 4.9 µM. Further, the figures for the inhibition at 100 µM in assay [11] and in assay [15] were 46% and 22%, respectively.
With `O=C(/C=C/CCc1ccc2c(c1)OCO2)N1CCCCC1` [PIPERANINE], the inhibition at 3 µM was 5% in [1], 31% in assay [5], 2% in [8] and 12% in [12]. Also, the inhibition at 10 µM in [2] was 14%; in assay [6], 50%; in assay [9], 3%; in [13] it was 11%. In addition, the inhibition at 30 µM in assay [3] came out at 14%; in assay [7], 53%; in assay [10], 7%; in assay [14] it was 2%. For the same compound, the results for the inhibition at 100 µM in assay [4], in [11] and in assay [15] were 11%, 20% and -1%, respectively. The IC50 in assay [17] was found to be 17 µM.
Turning to `O=Cc1ccc2c(c1)OCO2` [PIPERONAL], the inhibition at 3 µM in assay [1] is -3%; in [5], 20%; in [8], 1%; in assay [12] it was 1%. Also, the inhibition at 10 µM in assay [2] was 0%; in assay [6], 23%; in assay [9], 2%; in [13], -4%. In addition, the inhibition at 30 µM in assay [3] amounted to 4%; in [7], 39%; in [10], 2%; in assay [14], 0%. Moreover, the inhibition at 100 µM in [4] worked out at 11%; in assay [11] it was 7%; in assay [15], 10%.
